E-selectin induc – induces E-selectin expression in human endothelial cells; 0.37% of 260,000 active; HUVEC E-selectin immunofluorescence imaging; normalized: neutral wells 0, TNF-alpha wells 100; AID 686992; P16581; activation, % at 7.58 µM;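 active means mean E-selectin-positive cell signal at least 10% of the positive control, reached in at least 60% of replicates, without over 20% cell loss; inconclusive means no rule given, readout overlaps actives, possibly toxicity-flagged; inactive means the rest, including those meeting only one limit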
Target sequence (P16581 whole entry, looked up): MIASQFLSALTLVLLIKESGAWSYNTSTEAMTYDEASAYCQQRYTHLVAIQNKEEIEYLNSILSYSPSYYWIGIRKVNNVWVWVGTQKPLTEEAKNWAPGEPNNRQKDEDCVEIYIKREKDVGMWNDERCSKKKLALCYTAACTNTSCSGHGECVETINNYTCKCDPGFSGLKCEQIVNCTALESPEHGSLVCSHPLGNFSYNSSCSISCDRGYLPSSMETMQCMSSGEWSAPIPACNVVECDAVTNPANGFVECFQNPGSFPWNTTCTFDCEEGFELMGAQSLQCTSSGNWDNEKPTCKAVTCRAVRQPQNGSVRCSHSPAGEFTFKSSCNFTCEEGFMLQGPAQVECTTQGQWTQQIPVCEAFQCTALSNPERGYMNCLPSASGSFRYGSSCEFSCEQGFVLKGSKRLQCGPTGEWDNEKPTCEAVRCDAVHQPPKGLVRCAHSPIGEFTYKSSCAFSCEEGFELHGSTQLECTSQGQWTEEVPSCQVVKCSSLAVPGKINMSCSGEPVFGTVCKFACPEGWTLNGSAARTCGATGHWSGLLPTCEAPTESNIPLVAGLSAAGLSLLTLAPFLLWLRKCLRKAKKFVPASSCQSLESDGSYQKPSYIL
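Assay system: HUVEC primary endothelial cells. Input: 3,000 HUVEC seeded per well. Doses: one compound dose added by pin transfer. Read-out basis: % PE-positive cells. Benchmarks: TNF-alpha high, DMSO low. Detection: immunofluorescence imaging. Buffer or medium: EGM-2, gelatin.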
XiGFP reactiv – X-chromosome reactivation activator | 0.055% of 360,000 active | XiGFP mouse fibroblasts, % GFP-positive cells imaging, 3 d; cells co-treated with 5-aza-dC sensitizer; scaled so ellipticine positive control = 100% | activation, % at 7.58 µM;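 active means mean normalized replicate activation at least 10% and every replicate at or above 10%; inconclusive means only one of the two criteria met; inactive means mean below 10% and not all replicates reach 10%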
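assay system = SV40-immortalized XiGFP fibroblast cells, line 68-5-11 | buffer or medium = DMEM plus 5-aza-dC sensitizer | doses = single-point pinned compound dosing | times = 3-day compound exposure, then 15 min fixation at room temperature | benchmarks = positive control ellipticine, 6 µM final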
F508del corr – correctors of CFTR F508del function in bronchial epithelial cells; CFBE cells, YFP halide quenching; stimulated with forskolin plus potentiator P3; % fluorescence drop versus neutral controls; activity (quench increase), % at 7.58 µM; 0.36% of 350,000 active; AID 720511;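 active means mean added fluorescence quench of at least 8% versus neutral control, with both replicates also reaching 8%; inconclusive means only one of the mean or replicate conditions met; inactive means mean below 8% and not both replicates reaching 8%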;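 further: cells transiently co-express mutant CFTR-F508del with the halide-sensitive YFP; corrector assay measuring rescue of mutant channel to the surface after 24 h compound exposure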
A number is an active result. An excerpt weighted towards active compounds, which were near 0.61% of everything screened.

How did C[C@@H]1CN([C@H](C)CO)C(=O)c2cccc(NC(=O)c3ccncc3)c2O[C@@H]1CN(C)Cc1ccc(C(=O)Nc2ccccc2N)cc1 do in these assays?
E-selectin induc: 58; XiGFP reactiv: inactive; F508del corr: inactive

Results for COc1ccccc1NC1=C(NC(C)=O)C(=O)c2ccccc2C1=O ?
E-selectin induc: inactive; XiGFP reactiv: inactive; F508del corr: 8.2

How did COCCNc1nc(NCc2ccc(C)cc2C)c2sccc2n1 do in these assays?
E-selectin induc: inactive; XiGFP reactiv: inactive; F508del corr: inactive

How did CN(C)S(=O)(=O)c1ccc(NC(=S)NC(=O)C2CCC2)cc1 do in these assays?
E-selectin induc: inactive; XiGFP reactiv: inactive; F508del corr: inactive

Results for CC(=O)c1ccc(N2CCc3ccccc3C2)c([N+](=O)[O-])c1 ?
E-selectin induc: 70; XiGFP reactiv: inactive; F508del corr: inactive

What do the screens show for `COc1ccc(C#Cc2ccc3c(c2)O[C@H](CN(C)C(=O)Nc2cccc(OC)c2)[C@H](C)CN([C@H](C)CO)S3(=O)=O)cc1`?
E-selectin induc: inactive; XiGFP reactiv: inactive; F508del corr: 8.6

Results for COC1=CC(=O)c2c(ccc3ncnc(N)c23)C1=O ?
XiGFP reactiv: 18.9; F508del corr: inactive

What do the screens show for `O=C(CC(F)(F)F)N1C[C@@H]2[C@H](c3ccccc31)[C@@H](CO)N2C(=O)Cc1ccccc1`?
E-selectin induc: inactive; XiGFP reactiv: inactive; F508del corr: inactive

How did Cc1ccc2nc(NC(=O)c3ccc4c(c3)OCO4)sc2c1 do in these assays?
F508del corr: inactive

How did Cc1ccc(NC(=O)c2cc(C)nn2-c2ccccc2)cc1 do in these assays?
E-selectin induc: inactive; XiGFP reactiv: inactive; F508del corr: inactive

What do the screens show for `CC(C)NC(=O)Nc1cccc2c1O[C@@H](CN(C)Cc1ccc(C(F)(F)F)cc1)[C@@H](C)CN([C@H](C)CO)C2=O`?
E-selectin induc: 52.8; XiGFP reactiv: inactive; F508del corr: inactive

Results for COc1ccccc1N1CCN(/N=C/C=C\c2ccccc2[N+](=O)[O-])CC1 ?
E-selectin induc: inactive; XiGFP reactiv: inactive; F508del corr: 15

What do the screens show for `C[C@H](CO)N1C[C@H](C)[C@H](CN(C)Cc2ccc(C(=O)Nc3ccccc3N)cc2)Oc2c(NC(=O)c3ccncc3)cccc2C1=O`?
E-selectin induc: inactive; XiGFP reactiv: inactive; F508del corr: inactive

How did C[C@@H]1CN([C@@H](C)CO)C(=O)c2cc(NC(=O)Cc3cn(C)c4ccccc34)ccc2O[C@@H]1CN(C)Cc1ccc(C(=O)O)cc1 do in these assays?
E-selectin induc: inactive; XiGFP reactiv: inactive; F508del corr: inactive

How did COc1ccc(CNC(=O)C2CC(c3cc(C(F)(F)F)cc(C(F)(F)F)c3)=NO2)cc1 (centres undefined) do in these assays?
E-selectin induc: inactive; XiGFP reactiv: inactive; F508del corr: inactive

What do the screens show for `COc1ccc2c(c1)c(CC(=O)OCC(N)=O)c(C)n2C(=O)c1ccc(Cl)cc1`?
XiGFP reactiv: inactive; F508del corr: inactive

How did C=CCN1C(=O)[C@@H]2Cc3c([nH]c4ccccc34)C(c3cc(OC)c(OC)c(OC)c3)N2C1=S (some centres undefined) do in these assays?
E-selectin induc: inactive; XiGFP reactiv: 91; F508del corr: inactive

Results for C[C@H](CO)N1C[C@H](C)[C@@H](CN(C)Cc2ccncc2)Oc2ccc(NC(=O)CCC(F)(F)F)cc2CC1=O ?
E-selectin induc: inactive; XiGFP reactiv: inactive; F508del corr: inactive

Results for COC(=O)C[C@H]1CC[C@@H]2[C@@H](COc3ccc(NC(=O)c4cccs4)cc3C(=O)N2C)O1 ?
E-selectin induc: inactive; XiGFP reactiv: inactive; F508del corr: inactive

Results for CCCNC(=O)N1C[C@H](C)[C@H](OC)CN(C)C(=O)c2cc(NC(=O)CCC)ccc2OC[C@@H]1C ?
E-selectin induc: inactive; XiGFP reactiv: inactive; F508del corr: inactive

What do the screens show for `O=C1c2oc3ccccc3c(=O)c2C(c2cccc(O)c2)N1CCCN1CCOCC1` (centres undefined)?
E-selectin induc: inactive; XiGFP reactiv: inactive; F508del corr: inactive

How did C[C@H]1CN([C@@H](C)CO)C(=O)c2cc(NC(=O)CCCCCC(=O)Nc3ccccc3N)ccc2O[C@@H]1CN(C)C(=O)Nc1ccc2c(c1)OCO2 do in these assays?
E-selectin induc: inactive; XiGFP reactiv: inactive; F508del corr: inactive

What do the screens show for `C[C@H](CO)N1C[C@H](C)[C@@H](CN(C)CC2CCCCC2)Oc2c(NC(=O)Nc3ccc(F)cc3)cccc2C1=O`?
E-selectin induc: inactive; XiGFP reactiv: inactive

How did Cc1noc(C)c1NC(=O)N(C)C[C@@H]1Oc2ccc(NC(=O)c3ccncc3)cc2C(=O)N([C@@H](C)CO)C[C@@H]1C do in these assays?
E-selectin induc: inactive; XiGFP reactiv: inactive; F508del corr: inactive

How did CC(C)NC(=O)Nc1cccc2c1O[C@H](CN(C)Cc1ccc(Cl)c(Cl)c1)[C@@H](C)CN([C@@H](C)CO)C2=O do in these assays?
E-selectin induc: 53; XiGFP reactiv: inactive; F508del corr: inactive

Results for Cc1ccc(C(=O)N(Cc2ccco2)c2c(N)n(Cc3ccccc3)c(=O)[nH]c2=O)cc1 ?
E-selectin induc: inactive; XiGFP reactiv: inactive; F508del corr: inactive
